From ChEMBL document CHEMBL4251593, “Nontoxic combretafuranone analogues with high in vitro antibacterial activity” (Eur J Med Chem, 2018)
pIC50: −log10 of the molar value.

Legend:
TERT-RPE1 [1] = assay: Cytotoxicity against human RPE1 cells assessed as reduction in cell viability after 48 hrs by ATPlite-based luminescent assay; settings: RPE-1, 48 h
Outline: (§1)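 Cells were grown […] with 10% FBS, glutamax, NEAA and pen/strep at 37 °C, 5% CO2. Media were DMEM for RPE-1, HepG2 and BJ (BJ plus 10 ng/ml bFGF), F-12K for PC3, and IMDM for K562/HL-60. Cells were seeded at 500 per well and dosed from DMSO at 12 concentrations, 40 µM to 1 nM, in triplicate. After 48 h, intracellular ATP was read by luminescence. ED50 was obtained by variable-slope nonlinear regression.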

BJ = assay: Cytotoxicity against human BJ cells assessed as reduction in cell viability after 48 hrs by ATPlite-based luminescent assay; outline: as §1
K562 [2] = assay: Cytotoxicity against human K562 cells assessed as reduction in cell viability after 48 hrs by ATPlite-based luminescent assay; settings: K562, 48 h; outline: as §1
HL-60 [3] = assay: Cytotoxicity against human HL60 cells assessed as reduction in cell viability after 48 hrs by ATPlite-based luminescent assay; settings: HL-60, 48 h; outline: as §1
PC-3 [4] = assay: Cytotoxicity against human PC3 cells assessed as reduction in cell viability after 48 hrs by ATPlite-based luminescent assay; settings: PC-3, 48 h; outline: as §1
MCF7 = assay: Cytotoxicity against human MCF7 cells assessed as reduction in cell viability after 48 hrs by ATPlite-based luminescent assay; settings: MCF7, 48 h
HepG2 [5] = assay: Cytotoxicity against human HepG2 cells assessed as reduction in cell viability after 48 hrs by ATPlite-based luminescent assay; settings: HepG2, 48 h; outline: as §1
TERT-RPE1 [6] = assay: Induction of apoptosis in human RPE1 cells assessed as caspase 3/7 activity after 24 hrs by caspase-glo luminescent assay; format: cell-based; settings: RPE-1, 24 h
Outline: (§2)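 Cells were seeded at 500 per well in their growth media and exposed to 12 concentrations from 40 µM to 1 nM, delivered from DMSO, in triplicate. After 24 h, caspase-3/7 activity was read by Caspase-Glo luminescence. Data were normalized and ED50 was fitted by variable-slope nonlinear regression.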

K562 [7] = assay: Induction of apoptosis in human K562 cells assessed as caspase 3/7 activity after 24 hrs by caspase-glo luminescent assay; format: cell-based; settings: K562, 24 h; outline: as §2
HL-60 [8] = assay: Induction of apoptosis in human HL60 cells assessed as caspase 3/7 activity after 24 hrs by caspase-glo luminescent assay; format: cell-based; settings: HL-60, 24 h; outline: as §2
PC-3 [9] = assay: Induction of apoptosis in human PC3 cells assessed as caspase 3/7 activity after 24 hrs by caspase-glo luminescent assay; format: cell-based; settings: PC-3, 24 h; outline: as §2
HepG2 [10] = assay: Induction of apoptosis in human HepG2 cells assessed as caspase 3/7 activity after 24 hrs by caspase-glo luminescent assay; format: cell-based; settings: HepG2, 24 h; outline: as §2
Staphylococcus aureus [11] = assay: Antibacterial activity against Staphylococcus aureus ATCC 6538 after 24 hrs by microdilution assay; format: functional; settings: ATCC 6538, 24 h
Staphylococcus aureus [12] = assay: Antibacterial activity against methicillin-resistant Staphylococcus aureus HK5996/08 clinical isolate after 24 hrs by microdilution assay; format: functional; settings: HK5996/08, 24 h
[13] = test system: Staphylococcus epidermidis; assay: Antibacterial activity against Staphylococcus epidermidis HK6966/08 clinical isolate after 24 hrs by microdilution assay; format: functional; settings: HK6966/08, 24 h
Enterococcus sp. [14] = assay: Antibacterial activity against Enterococcus sp. HK14365/08 clinical isolate after 24 hrs by microdilution assay; format: functional; settings: HK14365/08, 24 h
Escherichia coli [15] = assay: Antibacterial activity against Escherichia coli ATCC 8739 after 24 hrs by microdilution assay; format: functional; settings: ATCC 8739, 24 h
Outline: (§3)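 Broth microdilution in Mueller-Hinton medium buffered to pH 7.4 (±0.2), with DMSO as diluent at no more than 2% final. Compounds were tested as 2-fold serial dilutions from 2000 to 0.488 µmol/l. The inoculum was 0.5 McFarland (1.5×10^8 cfu/ml). Plates were held at 37 °C and read visually at 24 and 48 h. MIC was taken as 95% growth inhibition versus control, determined twice in duplicate.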

Klebsiella pneumoniae [16] = assay: Antibacterial activity against Klebsiella pneumoniae HK11750/08 clinical isolate after 24 hrs by microdilution assay; format: functional; settings: HK11750/08, 24 h
Klebsiella pneumoniae [17] = assay: Antibacterial activity against Klebsiella pneumoniae HK14368/08 clinical isolate after 24 hrs by microdilution assay; format: functional; settings: HK14368/08, 24 h
Pseudomonas aeruginosa [18] = assay: Antibacterial activity against Pseudomonas aeruginosa ATCC 9027 after 24 hrs by microdilution assay; format: functional; settings: ATCC 9027, 24 h; outline: as §3
Staphylococcus aureus [19] = assay: Antibacterial activity against Staphylococcus aureus ATCC 6538 after 48 hrs by microdilution assay; format: functional; settings: ATCC 6538, 48 h
Staphylococcus aureus [20] = assay: Antibacterial activity against methicillin-resistant Staphylococcus aureus HK5996/08 clinical isolate after 48 hrs by microdilution assay; format: functional; settings: HK5996/08, 48 h
[21] = test system: Staphylococcus epidermidis; assay: Antibacterial activity against Staphylococcus epidermidis HK6966/08 clinical isolate after 48 hrs by microdilution assay; format: functional; settings: HK6966/08, 48 h
Enterococcus sp. [22] = assay: Antibacterial activity against Enterococcus sp. HK14365/08 clinical isolate after 48 hrs by microdilution assay; format: functional; settings: HK14365/08, 48 h
Escherichia coli [23] = assay: Antibacterial activity against Escherichia coli ATCC 8739 after 48 hrs by microdilution assay; format: functional; settings: ATCC 8739, 48 h; outline: as §3
Klebsiella pneumoniae [24] = assay: Antibacterial activity against Klebsiella pneumoniae HK11750/08 clinical isolate after 48 hrs by microdilution assay; format: functional; settings: HK11750/08, 48 h
Klebsiella pneumoniae [25] = assay: Antibacterial activity against Klebsiella pneumoniae HK14368/08 clinical isolate after 48 hrs by microdilution assay; format: functional; settings: HK14368/08, 48 h
Pseudomonas aeruginosa [26] = assay: Antibacterial activity against Pseudomonas aeruginosa ATCC 9027 after 48 hrs by microdilution assay; format: functional; settings: ATCC 9027, 48 h; outline: as §3

CC(=O)OCC1(COC(C)=O)OC(=O)C(c2ccc(Br)cc2)=C1c1ccc(C)cc1
> 125 µM: MIC95 (Staphylococcus aureus [11]) | MIC95 (Staphylococcus aureus [12]) | MIC95 [13] | MIC95 (Enterococcus sp. [14]) | MIC95 (Escherichia coli [15]) | MIC95 (Klebsiella pneumoniae [16]) | MIC95 (Klebsiella pneumoniae [17]) | MIC95 (Pseudomonas aeruginosa [18]) | MIC95 (Staphylococcus aureus [19]) | MIC95 (Staphylococcus aureus [20]) | MIC95 [21] | MIC95 (Enterococcus sp. [22]) | MIC95 (Escherichia coli [23]) | MIC95 (Klebsiella pneumoniae [24]) | MIC95 (Klebsiella pneumoniae [25]) | MIC95 (Pseudomonas aeruginosa [26])
< 4.40: pIC50 (TERT-RPE1 [1]) | pIC50 (BJ) | pIC50 (K562 [2]) | pIC50 (HL-60 [3]) | pIC50 (PC-3 [4]) | pIC50 (MCF7) | pIC50 (HepG2 [5]) | pIC50 (TERT-RPE1 [6]) | pIC50 (K562 [7]) | pIC50 (HL-60 [8]) | pIC50 (PC-3 [9]) | pIC50 (HepG2 [10])

O=C1OCC(c2ccccc2)=C1c1cccc(C(F)(F)F)c1
31.2 µM: MIC95 [13] | MIC95 [21]
< 4.40: pIC50 (TERT-RPE1 [1]) | pIC50 (BJ) | pIC50 (K562 [2]) | pIC50 (HL-60 [3]) | pIC50 (PC-3 [4]) | pIC50 (MCF7) | pIC50 (HepG2 [5]) | pIC50 (TERT-RPE1 [6]) | pIC50 (K562 [7]) | pIC50 (HL-60 [8]) | pIC50 (PC-3 [9]) | pIC50 (HepG2 [10])
> 500 µM: MIC95 (Enterococcus sp. [14]) | MIC95 (Escherichia coli [15]) | MIC95 (Klebsiella pneumoniae [16]) | MIC95 (Klebsiella pneumoniae [17]) | MIC95 (Pseudomonas aeruginosa [18]) | MIC95 (Enterococcus sp. [22]) | MIC95 (Escherichia coli [23]) | MIC95 (Klebsiella pneumoniae [24]) | MIC95 (Klebsiella pneumoniae [25]) | MIC95 (Pseudomonas aeruginosa [26])
62.5 µM: MIC95 (Staphylococcus aureus [12]) | MIC95 (Staphylococcus aureus [20])
15.6 µM: MIC95 (Staphylococcus aureus [11]) | MIC95 (Staphylococcus aureus [19])

O=C1OCC(c2ccc(O)c(O)c2)=C1c1ccc(O)cc1
> 500 µM: MIC95 (Escherichia coli [15]) | MIC95 (Klebsiella pneumoniae [16]) | MIC95 (Klebsiella pneumoniae [17]) | MIC95 (Pseudomonas aeruginosa [18]) | MIC95 (Escherichia coli [23]) | MIC95 (Klebsiella pneumoniae [24]) | MIC95 (Klebsiella pneumoniae [25]) | MIC95 (Pseudomonas aeruginosa [26])
500 µM: MIC95 (Enterococcus sp. [14]) | MIC95 (Staphylococcus aureus [19]) | MIC95 (Staphylococcus aureus [20]) | MIC95 [21] | MIC95 (Enterococcus sp. [22])
250 µM: MIC95 (Staphylococcus aureus [11]) | MIC95 (Staphylococcus aureus [12]) | MIC95 [13]
4.79: pIC50 (K562 [2])
< 4.40: pIC50 (TERT-RPE1 [1]) | pIC50 (BJ) | pIC50 (HL-60 [3]) | pIC50 (PC-3 [4]) | pIC50 (MCF7) | pIC50 (HepG2 [5]) | pIC50 (TERT-RPE1 [6]) | pIC50 (K562 [7]) | pIC50 (HL-60 [8]) | pIC50 (PC-3 [9]) | pIC50 (HepG2 [10])

Cc1ccc(C2=C(c3cccc(Cl)c3)C(=O)OC2)cc1
< 4.40: pIC50 (BJ) | pIC50 (PC-3 [4]) | pIC50 (MCF7) | pIC50 (HepG2 [5]) | pIC50 (TERT-RPE1 [6]) | pIC50 (K562 [7]) | pIC50 (HL-60 [8]) | pIC50 (PC-3 [9]) | pIC50 (HepG2 [10])
6.68: pIC50 (K562 [2])
6.32: pIC50 (HL-60 [3])
> 500 µM: MIC95 (Enterococcus sp. [14]) | MIC95 (Escherichia coli [15]) | MIC95 (Klebsiella pneumoniae [16]) | MIC95 (Klebsiella pneumoniae [17]) | MIC95 (Pseudomonas aeruginosa [18]) | MIC95 (Enterococcus sp. [22]) | MIC95 (Escherichia coli [23]) | MIC95 (Klebsiella pneumoniae [24]) | MIC95 (Klebsiella pneumoniae [25]) | MIC95 (Pseudomonas aeruginosa [26])
15.6 µM: MIC95 (Staphylococcus aureus [12]) | MIC95 [13] | MIC95 (Staphylococcus aureus [20]) | MIC95 [21]
6.06: pIC50 (TERT-RPE1 [1])
1.95 µM: MIC95 (Staphylococcus aureus [11]) | MIC95 (Staphylococcus aureus [19])
